Assay outcomes (PubChem)
Compounds with a hit are over-represented: about 1.3% of the library has one in this group of screens.
EP2 antag – blocks the human prostaglandin E2 receptor EP2. C6 glioma cells expressing human EP2, cAMP TR-FRET; cells stimulated with saturating PGE2. inhibition, % at 25 µM. 0.52% of 260,000 active;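 active means percent inhibition above 40 after rounding to a whole number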;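 further: rat C6 glioma host cells with rolipram phosphodiesterase inhibitor present; the protocol text gives 20 µM as final concentration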
Target sequence (P43116 whole entry, looked up): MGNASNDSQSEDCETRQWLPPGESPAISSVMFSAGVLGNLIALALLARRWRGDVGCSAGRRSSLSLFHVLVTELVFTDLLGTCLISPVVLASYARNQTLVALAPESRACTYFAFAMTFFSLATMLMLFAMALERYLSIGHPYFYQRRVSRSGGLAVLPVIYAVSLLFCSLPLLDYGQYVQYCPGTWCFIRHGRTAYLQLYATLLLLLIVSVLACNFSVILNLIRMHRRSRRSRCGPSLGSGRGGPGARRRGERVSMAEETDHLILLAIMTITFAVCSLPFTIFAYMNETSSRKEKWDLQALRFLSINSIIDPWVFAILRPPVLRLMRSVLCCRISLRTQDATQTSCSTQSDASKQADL
NR2E3 ag-1 – NR2E3 (human) agonism; Q9Y5X4; GST-NR2E3/biotin-RetCOR TR-FRET, 1536-well; inhibition of corepressor binding, % at 4.78 µM; 0.12% of 320,000 active;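 active means percent inhibition above the cutoff of mean plus 3 SD of all tested compounds, set per screening campaign, cut at about 20% in these data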
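System: GST-tagged NR2E3 plus biotinylated RetCOR corepressor; Buffer or medium: pH 7.5 Tris-based buffer; Probe or stimulus: RetCOR corepressor, biotinylated, 7 nM; Doses: compound at 4.8 µM, single dose; Schedule: 5 h incubation at 4 °C; Technique: time-resolved FRET; Evaluation: percent inhibition of TR-FRET ratio; Replication: one well per compound, singlicate testing.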
EP2 modulator – modulates human prostaglandin E2 receptor EP2 signaling; EP2-expressing cells, cAMP HTRF FRET, PGE2 co-stimulation; 0.83% of 260,000 active; AID 940; P43116; induction, % at 25 µM;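 active means compounds whose cAMP rise, as percent of the full-agonist control response, exceeds 60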;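 further: rat C6 glioma line stably carrying human EP2 under a CMV promoter; the protocol text gives 20 µM as final concentration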
NR2E3 ag-2 – human photoreceptor-specific nuclear receptor agonism | 0.35% of 360,000 active | CHO-S Gal4-NCOR/VP16-NR2E3 two-hybrid, luciferase | AID 602229 | inhibition of corepressor binding, % at 3.98 µM;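 active means inhibition above the mean of all tested compounds plus 3 SD, cut at about 70% in these data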;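 further: higher means lower luciferase signal from less NR2E3 corepressor binding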
JMJD2C inh – inhibitors of human GASC-1 (JMJD2C) demethylase | inhibition, % at 2.35 µM | GST-JMJD2C(1-420) H3K9me3 demethylation, DELFIA europium | Q9H3R0 | 0.069% of 330,000 active | AID 2099;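 active means more than half of a compound's replicate wells show inhibition beyond 50%, single wells judged on their own value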;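 further: signal counts dimethyl H3K9 product captured on neutravidin plate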
Furin inhibitor – inhibitors of human furin; P09958; purified furin, fluorogenic substrate cleavage; inhibition, % at 20 µM or 30 µM; 0.061% of 220,000 active; AID 463115; in the data active means inhibition above about 25%
NR2E3 ag confirm – confirmation of human NR2E3 agonists | inhibition, % at 3.98 µM | CHO-S mammalian two-hybrid NR2E3-NCOR, luciferase luminescence | 51% of 2,300 active | shares compounds with NR2E3 ag-2;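 active means average inhibition above a cutoff equal to the mean inhibition of all tested compounds plus one SD, cut at about 70% in these data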
VP16 counter – GAL4-VP16 reporter inhibition in NR2E3 agonist counterscreen; shares compounds with NR2E3 ag-2; CHO-S GAL4-VP16 luciferase reporter, luminescence; inhibition, % at 3.98 µM; 29% of 2,300 active; AID 624379;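 active means mean inhibition above a cutoff equal to the average over all tested compounds plus one standard deviation, cut at about 70% in these data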;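 further: luciferase from a UAS reporter driven by GAL4-VP16 transactivation; higher means less reporter light so more repression of VP16 activity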
A number is an active result.

Screening CC1CCCCN1S(=O)(=O)c1ccc(N(C(=O)c2cnccn2)C(C(=O)NC2CCCCC2)c2cccs2)cc1 (stereo unspecified) returned EP2 antag inactive, NR2E3 ag-1 inactive, EP2 modulator inactive, NR2E3 ag-2 inactive, JMJD2C inh inactive, Furin inhibitor inactive, NR2E3 ag confirm inactive and VP16 counter inactive.
`COc1ccc2cc(S(=O)(=O)NCc3cccnc3)ccc2c1` gave NR2E3 ag-1 inactive, NR2E3 ag-2 inactive, JMJD2C inh inactive, NR2E3 ag confirm inactive and VP16 counter inactive.
For CCOc1ccccc1CNc1ncnc2ccc(-c3c(C)noc3C)cc12 the results were NR2E3 ag-1 inactive, NR2E3 ag-2 82, JMJD2C inh inactive, NR2E3 ag confirm 81 and VP16 counter inactive.
Screening Cn1c2ccccc2c(=O)c2ccc(C#CC3(O)CCCCC3)cc21 returned NR2E3 ag-1 inactive, NR2E3 ag-2 inactive, JMJD2C inh inactive, NR2E3 ag confirm inactive and VP16 counter inactive.
CC1=C(C(=O)NC2CCCc3c2cnn3-c2ccc(F)cc2F)OCCO1 (stereo unspecified) was read as NR2E3 ag-1 inactive, NR2E3 ag-2 inactive, JMJD2C inh inactive, NR2E3 ag confirm inactive and VP16 counter inactive.
Cc1ccc(-c2nnn(CC(=O)NC3CCCCC3C)n2)cc1 (stereo unspecified) was read as EP2 antag inactive and EP2 modulator inactive.
For O=C(NC1CCCCCCC1)c1cc(COc2ccc3ncccc3c2)on1 the results were EP2 antag inactive, EP2 modulator inactive, NR2E3 ag-2 80, JMJD2C inh inactive, Furin inhibitor inactive, NR2E3 ag confirm 95 and VP16 counter 88.
Screening Cc1cc(C(=O)NC2CCCc3c2cnn3-c2ccc(C)c(C)c2)n(C)n1 (stereo unspecified) returned NR2E3 ag-1 inactive, NR2E3 ag-2 111, JMJD2C inh inactive, NR2E3 ag confirm 98 and VP16 counter 88.
OC[C@@H]1CN(Cc2ccc(-c3ccccc3)cc2)C[C@H](n2cnc3c(NCc4ccncc4)ncnc32)O1 was read as NR2E3 ag-2 inactive, NR2E3 ag confirm 74 and VP16 counter inactive.
`COC(=O)c1[nH]c2ccccc2c1NC(=O)CN1CCCCCC1` gave EP2 antag inactive, NR2E3 ag-1 inactive, EP2 modulator inactive, NR2E3 ag-2 inactive, JMJD2C inh inactive and Furin inhibitor inactive.
For Cc1csc2ncnc(N3CCN(S(=O)(=O)c4cccc(C(F)(F)F)c4)CC3)c12 the results were NR2E3 ag-1 inactive, NR2E3 ag-2 94, JMJD2C inh inactive, NR2E3 ag confirm 97 and VP16 counter 90.
For Cc1sc2ncnc(NCc3ccccc3)c2c1C the results were EP2 antag inactive, NR2E3 ag-1 inactive, EP2 modulator inactive, NR2E3 ag-2 inactive, JMJD2C inh inactive, Furin inhibitor inactive, NR2E3 ag confirm 89 and VP16 counter 71.
Screening N=C1SCC(=O)N1c1ncc(Cc2ccc(F)cc2)s1 returned EP2 antag inactive, NR2E3 ag-1 inactive, EP2 modulator inactive, NR2E3 ag-2 97, JMJD2C inh inactive, Furin inhibitor inactive, NR2E3 ag confirm inactive and VP16 counter inactive.
`CCn1c(CN2CCC(O)(c3ccc(F)cc3)CC2)nc2ccccc21` gave EP2 antag inactive and EP2 modulator inactive.
For Cc1sc2nc(C3CC3)n3c(=O)n(CC(=O)NCC4CC4)nc3c2c1C the results were EP2 modulator inactive.
Screening O=C(O)c1cc2cc(Cl)ccc2[nH]1 returned EP2 antag inactive, EP2 modulator inactive and NR2E3 ag-2 inactive.
`COc1ccc(OC)c(CCNC(=O)Cn2nc(C)c3c(C)n(-c4ccc(C)cc4)nc3c2=O)c1` gave NR2E3 ag-1 inactive, NR2E3 ag-2 74, JMJD2C inh inactive, NR2E3 ag confirm inactive and VP16 counter inactive.
`N#CC(=C(O)CN1CCN(c2ccccc2F)CC1)c1nc(-c2ccccc2)cs1` gave NR2E3 ag-2 inactive, NR2E3 ag confirm inactive and VP16 counter inactive.
N#C/C(=N\Nc1ccc(Cl)c(Cl)c1)C(=O)C1CC1 was read as EP2 antag inactive, NR2E3 ag-1 inactive, EP2 modulator inactive, NR2E3 ag-2 80, JMJD2C inh inactive, Furin inhibitor inactive, NR2E3 ag confirm 100 and VP16 counter inactive.
For CCCOc1ccc(CN(CCC#N)C(=S)NC(=O)c2ccccc2)cc1 the results were EP2 antag inactive, NR2E3 ag-1 inactive, EP2 modulator inactive, NR2E3 ag-2 inactive, JMJD2C inh inactive, Furin inhibitor inactive, NR2E3 ag confirm inactive and VP16 counter inactive.
For COc1ccc(OC)c(C2C3=C(COC3=O)Nc3cc4c(cc32)OCO4)c1 (stereo unspecified) the results were EP2 antag inactive, NR2E3 ag-1 inactive, EP2 modulator inactive, NR2E3 ag-2 inactive, JMJD2C inh inactive, Furin inhibitor inactive, NR2E3 ag confirm inactive and VP16 counter inactive.
For Cc1sc2ncnc(NCC(C)(C)N3CCOCC3)c2c1C the results were EP2 antag inactive, NR2E3 ag-1 inactive, EP2 modulator inactive, NR2E3 ag-2 91, JMJD2C inh inactive, Furin inhibitor inactive, NR2E3 ag confirm 80 and VP16 counter inactive.
Screening Cc1cc(=O)oc2c1c(C)nn2-c1ccc(Cl)c(Cl)c1 returned EP2 antag inactive and EP2 modulator inactive.
`S=c1[nH]cnc2scc(-c3ccc(Cl)cc3)c12` gave EP2 antag inactive, NR2E3 ag-1 inactive, EP2 modulator inactive, NR2E3 ag-2 inactive, JMJD2C inh inactive, Furin inhibitor inactive, NR2E3 ag confirm inactive and VP16 counter inactive.
`COCc1ccc(C(=O)NC2CCCc3c2cnn3-c2cc(C)cc(C)c2)s1` (stereo unspecified) gave NR2E3 ag-2 inactive, JMJD2C inh inactive, NR2E3 ag confirm inactive and VP16 counter inactive.
`CC1CCc2c(sc3nc(C4CC4)nc(N4CCN(S(C)(=O)=O)CC4)c23)C1` (stereo unspecified) gave EP2 antag inactive and EP2 modulator inactive.
`Cc1c(C(=O)Nc2ccc(Oc3ccccc3)cc2)sc2nc3n(c(=O)c12)CCC3` gave EP2 antag inactive, NR2E3 ag-1 inactive, EP2 modulator inactive, NR2E3 ag-2 inactive, JMJD2C inh inactive, Furin inhibitor inactive, NR2E3 ag confirm 87 and VP16 counter inactive.
Cc1cc(CNC(=O)c2cccc([N+](=O)[O-])c2C)c2ccccc2n1 was read as EP2 antag inactive, NR2E3 ag-1 inactive, EP2 modulator inactive, NR2E3 ag-2 inactive, JMJD2C inh inactive, Furin inhibitor inactive, NR2E3 ag confirm 72 and VP16 counter inactive.
c1ccc(C(Cc2nc(-c3ccncc3)no2)c2ccccc2)cc1 was read as NR2E3 ag-1 inactive, EP2 modulator inactive, NR2E3 ag-2 inactive, JMJD2C inh inactive, Furin inhibitor inactive, NR2E3 ag confirm 75 and VP16 counter inactive.
CN(Cc1nccn1C)C(=O)c1cc(COc2ccc3ncccc3c2)on1 was read as EP2 antag inactive, NR2E3 ag-1 inactive, EP2 modulator inactive, NR2E3 ag-2 inactive, JMJD2C inh inactive and Furin inhibitor inactive.
`CC(C)(C)c1ccc(-n2ncc3c2CCCC3NC(=O)CN2CCOC2=O)cc1` (stereo unspecified) gave NR2E3 ag-1 inactive, NR2E3 ag-2 inactive, JMJD2C inh inactive, NR2E3 ag confirm inactive and VP16 counter inactive.
Screening Cc1cc(S(=O)(=O)N2CCCC2)ccc1F returned EP2 antag inactive and EP2 modulator inactive.
